From ChEMBL document CHEMBL5661979, “Pharmacological inhibition of BMK1 suppresses tumor growth through promyelocytic leukemia protein” (Cancer Cell, 2010) come the findings set out here.

Series [1] addresses Glycogen synthase kinase-3 beta (Homo sapiens, UniProt P49841). The series is described as follows: Inhibition of GSK3B isoform 2 in human HeLa cells lysate pre incubated for 15 mins followed by ATP acyl phosphate probe addition and measured after 10 mins by LC-MS/MS analysis. The class given is subcellular.
Series [2] deals with Tyrosine-protein kinase ABL (Homo sapiens, UniProt P00519+P42684). Briefly: Inhibition of ABL1/2 in human HeLa cells lysate at 2 uM pre incubated for 15 mins followed by ATP acyl phosphate probe addition and measured after 10 mins by LC-MS/MS analysis relative to control. It counts as subcellular. The conditions noted are these: time 25.0 min. The gist of the method:
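HeLa cell lysates (5 mg/mL total protein) were preincubated with inhibitor at 0, 0.8, 2, 10 or 50 μM for 15 min. ATP or ADP acylphosphate probe was then added (5 μM final) for 10 min, and reactions were stopped with urea. Up to four fragment ions per kinase probe-peptide were quantified by targeted MS. % inhibition was taken relative to untreated lysate. Run in duplicate.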

For series [3], the target named is Cyclin-dependent kinase 15 (Homo sapiens, UniProt Q96Q40). The series is described as follows: Inhibition of PFTAIRE2 in human HeLa cells lysate pre incubated for 15 mins followed by ADP acyl phosphate probe addition and measured after 10 mins by LC-MS/MS analysis. It counts as subcellular.
Series [4] can be described thus: Inhibition of NEK6/7 in human HeLa cells lysate at 2 uM pre incubated for 15 mins followed by ATP acyl phosphate probe addition and measured after 10 mins by LC-MS/MS analysis relative to control. The conditions noted are these: 25 min, condition cancer.
Series [5] in a line: AUCinfinity in Sprague-Dawley rat at 2 mg/kg, po measured up to 8 hrs by LC-MS/MS analysis. It counts as ADME, organism-based. The conditions noted are these: in vivo. The gist of the method:
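Sprague-Dawley rats given one intravenous dose or one oral dose of 2 mg/kg. Plasma drug concentrations were followed over time, with samples taken out to 8 hr after dosing. PK parameters (clearance, volume of distribution, half-life, oral bioavailability, Cmax) were calculated from these concentration–time data.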

Series [6] concerns the target Cyclin-dependent kinase 2 (Homo sapiens, UniProt P24941). The series is described as follows: Inhibition of CDK2 K2 site in human HeLa cells lysate at 10 uM pre incubated for 15 mins followed by ADP acyl phosphate probe addition and measured after 10 mins by LC-MS/MS analysis relative to control. It counts as subcellular. The settings on record: time 25.0 min. The gist of the method: (§1)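 KiNativ profiling in HeLa lysate (5 mg/mL total protein). Lysate incubated 15 min with inhibitor at 50, 10, 2, 0.8 or 0 μM. ATP or ADP acylphosphate probe then added (5 μM final) and reacted 10 min. Reaction stopped with urea and analysed by targeted MS, using up to four fragment ions per kinase peptide-probe conjugate. % inhibition taken against untreated lysate. Run in duplicate.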

Series [7] addresses T1, Phosphorylase b kinase gamma catalytic chain, liver/testis isoform (Homo sapiens) (UniProt P15735).
T1 sequence (whole entry): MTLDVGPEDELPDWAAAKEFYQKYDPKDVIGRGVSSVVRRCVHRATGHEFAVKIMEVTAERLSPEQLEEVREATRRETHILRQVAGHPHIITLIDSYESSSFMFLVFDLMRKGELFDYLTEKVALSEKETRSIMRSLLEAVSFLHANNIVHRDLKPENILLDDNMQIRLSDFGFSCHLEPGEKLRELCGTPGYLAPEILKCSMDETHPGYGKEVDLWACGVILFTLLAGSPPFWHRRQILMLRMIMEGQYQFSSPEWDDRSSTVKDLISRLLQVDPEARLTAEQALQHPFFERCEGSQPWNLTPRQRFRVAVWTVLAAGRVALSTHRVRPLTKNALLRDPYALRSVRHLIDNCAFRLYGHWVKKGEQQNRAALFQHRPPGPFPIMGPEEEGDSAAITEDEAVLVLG
The series is described as follows: Inhibition of PHKg2 in human HeLa cells lysate at 50 uM pre incubated for 15 mins followed by ATP acyl phosphate probe addition and measured after 10 mins by LC-MS/MS analysis relative to control. The settings on record: time 25.0 min. The class given is subcellular.

Series [8] has as its target T2, Non-receptor tyrosine-protein kinase TNK1 (Homo sapiens) (UniProt Q13470).
T2 sequence (whole entry): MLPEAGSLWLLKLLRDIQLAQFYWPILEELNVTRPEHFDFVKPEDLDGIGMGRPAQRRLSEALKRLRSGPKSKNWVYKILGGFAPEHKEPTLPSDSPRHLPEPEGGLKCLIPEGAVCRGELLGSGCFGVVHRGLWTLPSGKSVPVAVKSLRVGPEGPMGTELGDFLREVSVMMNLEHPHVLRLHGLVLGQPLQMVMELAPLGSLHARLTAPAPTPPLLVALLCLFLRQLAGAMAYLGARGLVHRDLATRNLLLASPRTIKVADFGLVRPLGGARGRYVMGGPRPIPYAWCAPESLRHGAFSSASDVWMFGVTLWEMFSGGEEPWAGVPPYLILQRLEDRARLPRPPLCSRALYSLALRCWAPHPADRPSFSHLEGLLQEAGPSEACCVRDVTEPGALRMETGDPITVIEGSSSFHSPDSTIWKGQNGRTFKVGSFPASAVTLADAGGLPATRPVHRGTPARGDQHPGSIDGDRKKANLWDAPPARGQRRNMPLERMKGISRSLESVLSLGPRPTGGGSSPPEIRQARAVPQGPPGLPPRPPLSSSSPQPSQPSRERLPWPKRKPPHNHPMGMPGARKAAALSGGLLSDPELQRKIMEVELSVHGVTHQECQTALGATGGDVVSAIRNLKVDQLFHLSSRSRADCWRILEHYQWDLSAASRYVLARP
The series is described as follows: Inhibition of recombinant TNK1 (unknown origin) expressed in HEK293 cells at 0.08 to 10 uM incubated for 15 mins in presence of 32P-gamma-ATP. It counts as cell-based. The conditions noted are these: dose 0.08-10 µM.

Series [9] can be described thus: Inhibition of MAP3K2/3 in human HeLa cells lysate at 10 uM pre incubated for 15 mins followed by ATP acyl phosphate probe addition and measured after 10 mins by LC-MS/MS analysis relative to control. The settings on record: 25 min, condition cancer.
Series [10] is described as follows: Inhibition of PKD1/2 in human HeLa cells lysate at 2 uM pre incubated for 15 mins followed by ATP acyl phosphate probe addition and measured after 10 mins by LC-MS/MS analysis relative to control. The settings on record: 25 min, condition cancer.
In series [11] the target is Calcium/calmodulin-dependent protein kinase type II subunit delta (Homo sapiens, UniProt Q13557). The series is described as follows: Inhibition of CamK2d in human HeLa cells lysate at 2 uM pre incubated for 15 mins followed by ADP acyl phosphate probe addition and measured after 10 mins by LC-MS/MS analysis relative to control. It counts as subcellular. The settings on record: time 25.0 min.

The nature of series [12]: Toxicity in C57Bl/6 mouse assessed as effect on globulin level at 50 mg/kg, ip for 14 days (reference value: 2.3 g/dl). The class given is organism-based. The settings on record: in vivo, 336 h, time 14 day.
For series [13], the target named is Hepatocyte growth factor receptor (Homo sapiens, UniProt P08581). Briefly: Inhibition of MET in human HeLa cells lysate pre incubated for 15 mins followed by ATP acyl phosphate probe addition and measured after 10 mins by LC-MS/MS analysis. It counts as subcellular.
Series [14] has as its target Cyclin-dependent kinase 13 (Homo sapiens, UniProt Q14004). The series is described as follows: Inhibition of CHED in human HeLa cells lysate at 2 uM pre incubated for 15 mins followed by ADP acyl phosphate probe addition and measured after 10 mins by LC-MS/MS analysis relative to control. The conditions noted are these: time 25.0 min. The class given is subcellular. The gist of the method: as §1

Series [15] can be described thus: Inhibition of MAP3K2/3 in human HeLa cells lysate at 2 uM pre incubated for 15 mins followed by ATP acyl phosphate probe addition and measured after 10 mins by LC-MS/MS analysis relative to control. The settings on record: 25 min, condition cancer.

The source made the active and inactive calls. The rule behind the calls is not given here.

Sequence of Hepatocyte growth factor receptor (P08581 whole entry): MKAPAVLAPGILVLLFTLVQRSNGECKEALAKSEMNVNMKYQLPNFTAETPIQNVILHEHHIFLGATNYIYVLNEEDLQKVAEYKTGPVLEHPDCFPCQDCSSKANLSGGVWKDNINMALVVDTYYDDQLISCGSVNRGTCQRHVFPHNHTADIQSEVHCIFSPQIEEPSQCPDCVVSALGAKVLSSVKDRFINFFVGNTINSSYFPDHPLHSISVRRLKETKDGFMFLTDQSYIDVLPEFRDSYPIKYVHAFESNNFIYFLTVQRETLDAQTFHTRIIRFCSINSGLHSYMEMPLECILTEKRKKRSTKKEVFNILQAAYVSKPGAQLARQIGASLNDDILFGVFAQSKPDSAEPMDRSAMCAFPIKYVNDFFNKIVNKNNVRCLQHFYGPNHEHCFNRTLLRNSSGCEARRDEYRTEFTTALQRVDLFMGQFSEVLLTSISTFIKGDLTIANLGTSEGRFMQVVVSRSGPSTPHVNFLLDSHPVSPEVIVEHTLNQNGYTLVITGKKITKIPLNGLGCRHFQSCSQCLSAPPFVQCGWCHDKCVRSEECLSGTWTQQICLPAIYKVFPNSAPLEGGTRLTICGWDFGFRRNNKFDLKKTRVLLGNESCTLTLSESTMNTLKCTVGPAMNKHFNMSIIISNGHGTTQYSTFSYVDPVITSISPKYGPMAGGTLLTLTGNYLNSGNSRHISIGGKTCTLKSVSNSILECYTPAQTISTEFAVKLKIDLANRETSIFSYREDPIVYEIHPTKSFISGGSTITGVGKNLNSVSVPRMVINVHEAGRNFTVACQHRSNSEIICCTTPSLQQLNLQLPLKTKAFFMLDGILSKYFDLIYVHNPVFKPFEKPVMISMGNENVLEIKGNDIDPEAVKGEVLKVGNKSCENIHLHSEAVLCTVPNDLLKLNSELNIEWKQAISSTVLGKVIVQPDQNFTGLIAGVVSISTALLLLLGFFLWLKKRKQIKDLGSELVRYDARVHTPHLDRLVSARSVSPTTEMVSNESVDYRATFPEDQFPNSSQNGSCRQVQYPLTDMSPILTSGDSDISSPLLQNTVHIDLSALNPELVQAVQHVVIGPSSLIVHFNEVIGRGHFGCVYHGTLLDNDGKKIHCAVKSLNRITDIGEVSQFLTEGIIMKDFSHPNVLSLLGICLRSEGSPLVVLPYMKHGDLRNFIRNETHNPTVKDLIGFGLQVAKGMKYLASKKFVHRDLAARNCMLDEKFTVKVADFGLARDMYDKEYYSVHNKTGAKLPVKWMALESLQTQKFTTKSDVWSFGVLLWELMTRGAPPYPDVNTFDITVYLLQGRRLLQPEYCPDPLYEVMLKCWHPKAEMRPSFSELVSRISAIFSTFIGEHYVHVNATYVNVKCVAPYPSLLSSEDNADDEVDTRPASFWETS
Sequence of Calcium/calmodulin-dependent protein kinase type II subunit delta (Q13557 whole entry): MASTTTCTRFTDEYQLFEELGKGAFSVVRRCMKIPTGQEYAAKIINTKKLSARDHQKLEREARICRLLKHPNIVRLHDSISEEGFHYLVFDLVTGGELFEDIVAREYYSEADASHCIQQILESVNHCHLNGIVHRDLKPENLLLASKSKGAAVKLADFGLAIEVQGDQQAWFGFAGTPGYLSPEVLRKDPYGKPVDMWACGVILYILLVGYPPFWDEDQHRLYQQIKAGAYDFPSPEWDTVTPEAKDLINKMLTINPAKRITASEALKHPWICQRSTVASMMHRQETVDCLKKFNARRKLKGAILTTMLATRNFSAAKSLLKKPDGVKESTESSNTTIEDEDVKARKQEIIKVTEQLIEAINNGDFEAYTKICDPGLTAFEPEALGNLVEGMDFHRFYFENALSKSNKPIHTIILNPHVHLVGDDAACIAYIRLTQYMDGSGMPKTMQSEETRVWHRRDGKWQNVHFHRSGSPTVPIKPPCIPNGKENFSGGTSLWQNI
Sequence of Cyclin-dependent kinase 15 (Q96Q40 whole entry): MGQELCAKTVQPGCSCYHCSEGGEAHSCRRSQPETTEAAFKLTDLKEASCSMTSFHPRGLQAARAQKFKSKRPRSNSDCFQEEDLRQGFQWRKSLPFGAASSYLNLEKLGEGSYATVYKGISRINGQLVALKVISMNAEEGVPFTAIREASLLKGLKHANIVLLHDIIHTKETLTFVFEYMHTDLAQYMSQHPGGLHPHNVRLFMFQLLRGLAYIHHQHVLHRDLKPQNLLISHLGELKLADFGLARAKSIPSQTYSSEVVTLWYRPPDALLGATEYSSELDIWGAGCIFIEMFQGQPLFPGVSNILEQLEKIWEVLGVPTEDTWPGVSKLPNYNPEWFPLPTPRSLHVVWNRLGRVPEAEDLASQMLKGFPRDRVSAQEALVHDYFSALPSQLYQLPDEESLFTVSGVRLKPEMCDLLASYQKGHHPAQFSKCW
Sequence of Cyclin-dependent kinase 13 (Q14004 whole entry, looked up): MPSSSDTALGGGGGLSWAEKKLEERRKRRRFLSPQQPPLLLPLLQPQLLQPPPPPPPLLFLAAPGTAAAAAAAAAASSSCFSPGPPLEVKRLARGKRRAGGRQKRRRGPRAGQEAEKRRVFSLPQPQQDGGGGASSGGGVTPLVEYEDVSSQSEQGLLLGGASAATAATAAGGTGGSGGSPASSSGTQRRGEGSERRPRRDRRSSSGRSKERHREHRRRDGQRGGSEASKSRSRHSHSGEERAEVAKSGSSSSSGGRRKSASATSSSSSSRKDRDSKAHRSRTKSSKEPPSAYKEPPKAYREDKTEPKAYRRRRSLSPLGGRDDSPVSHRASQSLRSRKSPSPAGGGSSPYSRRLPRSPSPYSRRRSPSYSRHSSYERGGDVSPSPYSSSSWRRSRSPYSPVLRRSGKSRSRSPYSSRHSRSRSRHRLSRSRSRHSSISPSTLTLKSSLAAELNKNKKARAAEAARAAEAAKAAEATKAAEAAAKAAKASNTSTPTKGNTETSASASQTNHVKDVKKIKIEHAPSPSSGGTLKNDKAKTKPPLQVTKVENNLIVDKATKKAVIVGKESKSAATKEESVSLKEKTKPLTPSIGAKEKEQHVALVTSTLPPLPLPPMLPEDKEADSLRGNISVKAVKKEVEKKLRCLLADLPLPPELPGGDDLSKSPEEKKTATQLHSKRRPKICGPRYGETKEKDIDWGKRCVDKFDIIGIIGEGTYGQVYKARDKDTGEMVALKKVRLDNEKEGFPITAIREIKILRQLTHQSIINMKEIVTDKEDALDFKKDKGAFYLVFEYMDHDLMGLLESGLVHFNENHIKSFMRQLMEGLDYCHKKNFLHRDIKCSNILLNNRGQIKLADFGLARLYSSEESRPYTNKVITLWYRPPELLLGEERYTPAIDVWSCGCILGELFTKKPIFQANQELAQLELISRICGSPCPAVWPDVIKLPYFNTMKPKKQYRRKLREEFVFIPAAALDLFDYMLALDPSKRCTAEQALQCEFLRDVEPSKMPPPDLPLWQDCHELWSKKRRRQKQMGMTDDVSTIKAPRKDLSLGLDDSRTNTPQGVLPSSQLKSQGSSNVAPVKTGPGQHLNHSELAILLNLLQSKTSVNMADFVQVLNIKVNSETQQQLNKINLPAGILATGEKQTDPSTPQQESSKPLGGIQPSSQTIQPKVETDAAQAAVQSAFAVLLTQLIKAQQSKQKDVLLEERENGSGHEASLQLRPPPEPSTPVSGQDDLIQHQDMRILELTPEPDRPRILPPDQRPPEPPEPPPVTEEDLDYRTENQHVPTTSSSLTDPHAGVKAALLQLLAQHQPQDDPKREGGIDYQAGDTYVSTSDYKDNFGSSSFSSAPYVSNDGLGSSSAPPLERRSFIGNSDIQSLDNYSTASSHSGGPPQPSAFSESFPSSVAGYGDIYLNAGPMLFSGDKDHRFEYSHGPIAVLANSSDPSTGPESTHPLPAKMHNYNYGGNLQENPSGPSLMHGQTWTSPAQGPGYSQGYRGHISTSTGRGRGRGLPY
Sequence of Glycogen synthase kinase-3 beta (P49841 whole entry, canonical isoform): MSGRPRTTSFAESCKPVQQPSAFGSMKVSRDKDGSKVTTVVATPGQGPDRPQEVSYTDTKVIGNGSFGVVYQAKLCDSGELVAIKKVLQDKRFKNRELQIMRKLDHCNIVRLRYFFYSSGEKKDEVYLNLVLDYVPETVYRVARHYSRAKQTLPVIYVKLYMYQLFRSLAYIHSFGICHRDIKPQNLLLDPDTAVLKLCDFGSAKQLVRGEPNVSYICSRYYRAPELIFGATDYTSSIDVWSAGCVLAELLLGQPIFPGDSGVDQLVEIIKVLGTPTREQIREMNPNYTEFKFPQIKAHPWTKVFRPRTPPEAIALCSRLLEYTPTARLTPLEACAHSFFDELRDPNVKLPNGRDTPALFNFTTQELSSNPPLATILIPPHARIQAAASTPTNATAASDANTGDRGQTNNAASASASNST

The term IC50 denotes the concentration that inhibits the measured activity by half. The low end stands for higher potency, the high end for lower potency. The inhibition is the change of the read-out against control, counted positive when it falls. As a reminder, the AUC(0-inf) is total exposure, with the tail of the curve extrapolated. A low value points to low exposure. Regarding `CCOc1cc(N2CCC(O)CC2)ccc1Nc1ncc2c(n1)N(C)c1ccccc1C(=O)N2C`, the IC50 in [1], in series [3] and in [13] was over 50 µM each time. Further, the inhibition in [2] is 11.5%; in [6], -7.5%; in [7] it was 8.5%; in series [11], -6.5%; in series [14] it was 28.1%. Further, the inhibition at 2 µM in series [4] is -4.1%; in series [10], 27.1%; in [15] it was -2.1%. This compound registered an AUC(0-inf) in series [5] of 1.9 µM·h. In series [8], the inhibition entry is “Active”. Besides, the inhibition at 10 µM in [9] was -7.8%. Moreover, the Activity in series [12] amounted to 2.5 g/dL.
